Test results from ChEMBL document CHEMBL1140227, “Histone deacetylase inhibitors through click chemistry” (J Med Chem, 2008).

Experiments:
Assay type in all cases: functional
HCT-116 = experiment: Growth inhibition of human HCT116 cells at 10 uM relative to control; conditions: values are per cent of control
In short: (§1)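 Single-dose preliminary screen in the NCI human cancer cell line panel, run by the NIH. Percent inhibition of cell line growth was calculated by comparison with untreated samples.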

HCT-15 = experiment: Growth inhibition of human HCT15 cells at 10 uM relative to control; conditions: values are per cent of control; in short: as §1
HT-29 = experiment: Growth inhibition of human HT-29 cells at 10 uM relative to control; conditions: values are per cent of control; in short: as §1
KM12 = experiment: Growth inhibition of human KM12 cells at 10 uM relative to control; conditions: values are per cent of control; in short: as §1
SW-620 = experiment: Growth inhibition of human SW620 cells at 10 uM relative to control; conditions: values are per cent of control
In short: (§2)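 Single-dose NCI human tumour cell line screen, run by the NIH. Percent inhibition of cell line growth was calculated by comparison with untreated samples.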

BT-549 = experiment: Growth inhibition of human BT549 cells at 10 uM relative to control; conditions: values are per cent of control; in short: as §1
MCF7 = experiment: Growth inhibition of human MCF7 cells at 10 uM relative to control; conditions: values are per cent of control; in short: as §1
MDA-MB-231 = experiment: Growth inhibition of human MDA-MB-231 cells at 10 uM relative to control; conditions: values are per cent of control; in short: as §1
MDA-MB-435 = experiment: Growth inhibition of human MDA-MB-435 cells at 10 uM relative to control; conditions: values are per cent of control; in short: as §1
MDA-MB-468 = experiment: Growth inhibition of human MDA-MB-468 cells at 10 uM relative to control; conditions: values are per cent of control; in short: as §1
NCI/ADR-RES = experiment: Growth inhibition of human NCI/ADR-RES cells at 10 uM relative to control; conditions: values are per cent of control; in short: as §1
T47D = experiment: Growth inhibition of human T47D cells at 10 uM relative to control; conditions: values are per cent of control; in short: as §2
IGROV-1 = experiment: Growth inhibition of human IGROV1 cells at 10 uM relative to control; conditions: values are per cent of control; in short: as §1
OVCAR-3 = experiment: Growth inhibition of human OVCAR-3 cells at 10 uM relative to control; conditions: values are per cent of control; in short: as §1
OVCAR-4 = experiment: Growth inhibition of human OVCAR4 cells at 10 uM relative to control; conditions: values are per cent of control; in short: as §1
OVCAR-5 = experiment: Growth inhibition of human OVCAR5 cells at 10 uM relative to control; conditions: values are per cent of control; in short: as §1
OVCAR-8 = experiment: Growth inhibition of human OVCAR8 cells at 10 uM relative to control; conditions: values are per cent of control; in short: as §1
SK-OV-3 = experiment: Growth inhibition of human SKOV3 cells at 10 uM relative to control; conditions: values are per cent of control; in short: as §1
CCRF-CEM = experiment: Growth inhibition of human CCRF-CEM cells at 10 uM relative to control; conditions: values are per cent of control; in short: as §1
HL-60(TB) = experiment: Growth inhibition of human HL-60(TB) cells at 10 uM relative to control; conditions: read-out: INH
In short: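 Single-dose cell line screen run by the NCI (NIH) in its human cancer cell line panel, which includes the leukemia line HL-60(TB). Percent growth inhibition was calculated by comparison with untreated samples.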

K562 = experiment: Growth inhibition of human K562 cells at 10 uM relative to control; conditions: values are per cent of control; in short: as §1
MOLT-4 = experiment: Growth inhibition of human MOLT4 cells at 10 uM relative to control; conditions: values are per cent of control; in short: as §1
[1] = Growth inhibition of human RPMI8266 cells at 10 uM relative to control; conditions: values are per cent of control; in short: as §1
786-0 = experiment: Growth inhibition of human 786-0 cells at 10 uM relative to control; conditions: values are per cent of control; in short: as §1
A498 = experiment: Growth inhibition of human A498 cells at 10 uM relative to control; conditions: values are per cent of control; in short: as §1
ACHN = experiment: Growth inhibition of human ACHN cells at 10 uM relative to control; conditions: values are per cent of control; in short: as §1
CAKI-1 = experiment: Growth inhibition of human Caki1 cells at 10 uM relative to control; conditions: values are per cent of control; in short: as §1
SN12C = experiment: Growth inhibition of human SN12C cells at 10 uM relative to control; conditions: values are per cent of control; in short: as §1
TK-10 = experiment: Growth inhibition of human TK10 cells at 10 uM relative to control; conditions: values are per cent of control; in short: as §2
UO-31 = experiment: Growth inhibition of human UO31 cells at 10 uM relative to control; conditions: values are per cent of control; in short: as §2
LOX IMVI = experiment: Growth inhibition of human LOXIMVI cells at 10 uM relative to control; conditions: values are per cent of control; in short: as §1
M14 = experiment: Growth inhibition of human M14 cells at 10 uM relative to control; conditions: values are per cent of control; in short: as §1
Malme-3M = experiment: Growth inhibition of human MALME-3M cells at 10 uM relative to control; conditions: values are per cent of control; in short: as §1
SK-MEL-2 = experiment: Growth inhibition of human SK-MEL-2 cells at 10 uM relative to control; conditions: values are per cent of control; in short: as §1
SK-MEL-28 = experiment: Growth inhibition of human SK-MEL-28 cells at 10 uM relative to control; conditions: values are per cent of control; in short: as §1
SK-MEL-5 = experiment: Growth inhibition of human SK-MEL-5 cells at 10 uM relative to control; conditions: values are per cent of control; in short: as §1
UACC-257 = experiment: Growth inhibition of human UACC257 cells at 10 uM relative to control; conditions: values are per cent of control; in short: as §2
UACC-62 = experiment: Growth inhibition of human UACC62 cells at 10 uM relative to control; conditions: values are per cent of control; in short: as §2
DU-145 = experiment: Growth inhibition of human DU145 cells at 10 uM relative to control; conditions: values are per cent of control; in short: as §1
PC-3 = experiment: Growth inhibition of human PC3 cells at 10 uM relative to control; conditions: values are per cent of control; in short: as §1
SF-268 = experiment: Growth inhibition of human SF268 cells at 10 uM relative to control; conditions: values are per cent of control; in short: as §1
SF-295 = experiment: Growth inhibition of human SF295 cells at 10 uM relative to control; conditions: values are per cent of control; in short: as §1
SF-539 = experiment: Growth inhibition of human SF539 cells at 10 uM relative to control; conditions: values are per cent of control; in short: as §1
SNB-19 = experiment: Growth inhibition of human SNB19 cells at 10 uM relative to control; conditions: values are per cent of control; in short: as §1
SNB-75 = experiment: Growth inhibition of human SNB75 cells at 10 uM relative to control; conditions: values are per cent of control; in short: as §2
U-251 = experiment: Growth inhibition of human U251 cells at 10 uM relative to control; conditions: values are per cent of control; in short: as §2
cells [2] = conditions: Homo sapiens, Cancer cell lines
cells [3] = conditions: Homo sapiens, Cancer cell lines; remark: listed apart in the source
Leukemia cell = experiment: cells; conditions: Homo sapiens
cells [4] = conditions: Homo sapiens, Cancer cell lines; remark: listed apart in the source
Melanoma cell = experiment: cells; conditions: Homo sapiens
cells [5] = conditions: Homo sapiens, Cancer cell lines; remark: listed apart in the source
cells [6] = conditions: Homo sapiens, Cancer cell lines; remark: listed apart in the source
A549 = experiment: Growth inhibition of human A549 cells at 10 uM relative to control; conditions: values are per cent of control; in short: as §1
EKVX = experiment: Growth inhibition of human EKVX cells at 10 uM relative to control; conditions: values are per cent of control; in short: as §1
HOP-62 = experiment: Growth inhibition of human HOP62 cells at 10 uM relative to control; conditions: values are per cent of control; in short: as §1
HOP-92 = experiment: Growth inhibition of human HOP92 cells at 10 uM relative to control; conditions: values are per cent of control; in short: as §1
NCI-H226 = experiment: Growth inhibition of human NCI-H226 cells at 10 uM relative to control; conditions: values are per cent of control; in short: as §1
NCI-H23 = experiment: Growth inhibition of human NCI-H23 cells at 10 uM relative to control; conditions: values are per cent of control; in short: as §1
NCI-H322M = experiment: Growth inhibition of human NCI-H322M cells at 10 uM relative to control; conditions: values are per cent of control; in short: as §1
NCI-H460 = experiment: Growth inhibition of human NCI-H460 cells at 10 uM relative to control; conditions: values are per cent of control; in short: as §1
NCI-H522 = experiment: Growth inhibition of human NCI-H522 cells at 10 uM relative to control; conditions: values are per cent of control; in short: as §1
COLO 205 = experiment: Growth inhibition of human COLO205 cells at 10 uM relative to control; conditions: values are per cent of control; in short: as §1
HCC 2998 = experiment: Growth inhibition of human HCC2998 cells at 10 uM relative to control; conditions: values are per cent of control; in short: as §1

## O=C(/C=C/c1cn(CCc2ccccc2)nn1)NO
HCT-116
  growth, % of control at 10 µM: 5.49%
HCT-15
  growth, % of control at 10 µM: 75.8%
HT-29
  growth, % of control at 10 µM: 56.9%
KM12
  growth, % of control at 10 µM: 67.8%
SW-620
  growth, % of control at 10 µM: 31.1%
BT-549
  growth, % of control at 10 µM: 78%
MCF7
  growth, % of control at 10 µM: 63.7%
MDA-MB-231
  growth, % of control at 10 µM: 60.3%
MDA-MB-435
  growth, % of control at 10 µM: 21.9%
MDA-MB-468
  growth, % of control at 10 µM: 56%
NCI/ADR-RES
  growth, % of control at 10 µM: -13.7%
T47D
  growth, % of control at 10 µM: 32.8%
IGROV-1
  growth, % of control at 10 µM: 44.6%
OVCAR-3
  growth, % of control at 10 µM: 61.3%
OVCAR-4
  growth, % of control at 10 µM: 77.5%
OVCAR-5
  growth, % of control at 10 µM: 23.5%
OVCAR-8
  growth, % of control at 10 µM: 26.5%
SK-OV-3
  growth, % of control at 10 µM: 57%
CCRF-CEM
  growth, % of control at 10 µM: 7.44%
HL-60(TB)
  growth, % of control at 10 µM: -10.7%
K562
  growth, % of control at 10 µM: 30.5%
MOLT-4
  growth, % of control at 10 µM: 3.77%
[1]
  growth, % of control at 10 µM: 1.76%
786-0
  growth, % of control at 10 µM: 26.3%
A498
  growth, % of control at 10 µM: 52.4%
ACHN
  growth, % of control at 10 µM: 29.3%
CAKI-1
  growth, % of control at 10 µM: 52.9%
SN12C
  growth, % of control at 10 µM: 64.8%
TK-10
  growth, % of control at 10 µM: 57.7%
UO-31
  growth, % of control at 10 µM: 37.4%
LOX IMVI
  growth, % of control at 10 µM: 44.9%
M14
  growth, % of control at 10 µM: 44.7%
Malme-3M
  growth, % of control at 10 µM: 15.9%
SK-MEL-2
  growth, % of control at 10 µM: 45.8%
SK-MEL-28
  growth, % of control at 10 µM: 42.6%
SK-MEL-5
  growth, % of control at 10 µM: 35.5%
UACC-257
  growth, % of control at 10 µM: 19.5%
UACC-62
  growth, % of control at 10 µM: 18.1%
DU-145
  growth, % of control at 10 µM: 35.5%
PC-3
  growth, % of control at 10 µM: 37.2%
SF-268
  growth, % of control at 10 µM: 57.2%
SF-295
  growth, % of control at 10 µM: 51.8%
SF-539
  growth, % of control at 10 µM: 72.8%
SNB-19
  growth, % of control at 10 µM: 90%
SNB-75
  growth, % of control at 10 µM: 35.1%
U-251
  growth, % of control at 10 µM: 40.7%
Cells [2]
  growth percent at 10 µM: 40%
Cells [3]
  inhibition at 10 µM: 48%
Leukemia cell
  inhibition at 10 µM: 7%
Cells [4]
  growth percent at 10 µM: 46%
Melanoma cell
  inhibition at 10 µM: 33%
Cells [5]
  inhibition at 10 µM: 58%
Cells [6]
  inhibition at 10 µM: 45%
A549
  growth, % of control at 10 µM: 54.2%
EKVX
  growth, % of control at 10 µM: 44.6%
HOP-62
  growth, % of control at 10 µM: 13.3%
HOP-92
  growth, % of control at 10 µM: -9.64%
NCI-H226
  growth, % of control at 10 µM: 76.5%
NCI-H23
  growth, % of control at 10 µM: 68.4%
NCI-H322M
  growth, % of control at 10 µM: 66%
NCI-H460
  growth, % of control at 10 µM: 62.5%
NCI-H522
  growth, % of control at 10 µM: 27.7%
COLO 205
  growth, % of control at 10 µM: 53.9%
HCC 2998
  growth, % of control at 10 µM: 69.2%
